Measurements from ChEMBL document CHEMBL2346621, “Discovery of novel tricyclic indole derived inhibitors of HCV NS5B RNA dependent RNA polymerase” (Bioorg Med Chem, 2013).

Tests used:
Hepatitis C virus [1] = test: Antiviral activity against Hepatitis C virus infected in human hepatoma cells assessed as reduction in replicon RNA level; type: functional, organism-based, Hepacivirus hominis
Procedure, shortened: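 Replicon-bearing hepatoma cells were used. EC50 is the concentration that reduces viral RNA levels by 50%.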

Hepatitis C virus [2] = test: Inhibition of HCV-1b Con-1 C-terminal His6x-tagged NS5B delta21 RNA dependent RNA polymerase expressed in Escherichia coli JM109 (DE3) assessed as [alpha-33P]CTP incorporation in RNA after 30 mins by scintillation counting analysis; set-up: species or system Hepatitis C virus subtype 1b; conditions: Con1, JM 109, 0.5 h
[3] = Cytotoxicity against human hepatoma cells assessed as cell viability by MTS assay; type: cell-based
Procedure, shortened: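 Cellular toxicity was measured by MTS assay, with GAPDH also used as an internal control, and expressed as CC50.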

[4] = AUC (0 to 6 hrs) in rat at 10 mg/kg, po; type: ADME, organism-based; set-up: time < 6 hr, dose 10 mg/kg, route oral; conditions: plasma
Procedure, shortened: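 Rapid rat assay: single oral 10 mg/kg dose in 0.4% HPMC. Plasma AUC integrated over 0–6 h after dosing (AUC0–6 h).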

EC50 (Hepatitis C virus [1]) | IC50 (Hepatitis C virus [2]) | AUC(0-t) at 6 h [4] | Compound | CC50 [3]
1000 nM | 10 nM | – | O=C(NS(=O)(=O)Cc1ccccc1)c1c(-c2ccc[nH]c2=O)c2cc(Cl)ccc2n1Cc1cc(F)ccc1F | –
– | > 5000 nM | – | CCc1coc2c1ccc1c2c(-c2ccc[nH]c2=O)c(C(=O)O)n1Cc1cc(F)ccc1F | > 10000 nM
80 nM | 31 nM | 2.4 µM·h | CS(=O)(=O)NC(=O)c1c(-c2ccc[nH]c2=O)c2c3occc3ccc2n1Cc1ccc(F)cc1F | > 10000 nM
30 nM | 3 nM | 0.3 µM·h | Cc1cccc(Cn2c(C(=O)NS(C)(=O)=O)c(-c3ccc[nH]c3=O)c3c4occc4ccc32)c1F | > 10000 nM
460 nM | 8 nM | 11 µM·h | O=C(O)c1c(-c2ccc[nH]c2=O)c2c3c(ccc2n1Cc1cc(F)ccc1F)CCO3 | > 10000 nM
120 nM | 7 nM | – | O=C(O)c1c(-c2ccc[nH]c2=O)c2c3occ(Cl)c3ccc2n1Cc1cc(F)ccc1F | > 10000 nM
50 nM | 3 nM | – | CS(=O)(=O)NC(=O)c1c(-c2ccc[nH]c2=O)c2c3occc3ccc2n1Cc1ccccc1Cl | > 10000 nM
110 nM | 6 nM | 0.7 µM·h | CCS(=O)(=O)NC(=O)c1c(-c2ccc[nH]c2=O)c2c3occc3ccc2n1Cc1cc(F)ccc1F | > 10000 nM
160 nM | 31 nM | 146 µM·h | O=C(O)c1c(-c2ccc[nH]c2=O)c2c3occc3ccc2n1Cc1cc(F)ccc1F | > 10000 nM
– | 2900 nM | – | Cc1coc2c1ccc1c2c(-c2ccc[nH]c2=O)c(C(=O)O)n1Cc1cc(F)ccc1F | > 10000 nM
3500 nM | 27 nM | 104 µM·h | O=C(O)c1c(-c2ccc[nH]c2=O)c2c3c(ccc2n1Cc1cc(F)ccc1F)CCC3 | > 10000 nM
2000 nM | 21 nM | – | Cc1cc2ccc3c(c(-c4ccc[nH]c4=O)c(C(=O)O)n3Cc3cc(F)ccc3F)c2o1 | > 10000 nM
50 nM | 16 nM | – | O=C(NS(=O)(=O)C1CC1)c1c(-c2ccc[nH]c2=O)c2c3occc3ccc2n1Cc1cc(F)ccc1F | > 10000 nM
3100 nM | 34 nM | – | O=C(O)c1c(-c2ccc[nH]c2=O)c2c3ccoc3ccc2n1Cc1cc(F)ccc1F | > 10000 nM
30 nM | 10 nM | – | CS(=O)(=O)NC(=O)c1c(-c2ccc[nH]c2=O)c2c3occc3ccc2n1Cc1cc(C(N)=O)ccc1F | > 10000 nM
100 nM | 8 nM | 9.5 µM·h | CS(=O)(=O)NC(=O)c1c(-c2ccc[nH]c2=O)c2c3occc3ccc2n1Cc1ccccc1F | > 10000 nM
50 nM | 9 nM | 11 µM·h | CS(=O)(=O)NC(=O)c1c(-c2ccc[nH]c2=O)c2c3occc3ccc2n1Cc1cc(F)ccc1F | > 10000 nM
50 nM | 8 nM | 1 µM·h | CC(C)S(=O)(=O)NC(=O)c1c(-c2ccc[nH]c2=O)c2c3occc3ccc2n1Cc1cc(F)ccc1F | > 10000 nM
700 nM | 9 nM | – | O=C(O)c1c(-c2ccc[nH]c2=O)c2c3ncsc3ccc2n1Cc1cc(F)ccc1F | > 10000 nM
60 nM | 6 nM | – | Cc1ccc(Cn2c(C(=O)NS(C)(=O)=O)c(-c3ccc[nH]c3=O)c3c4occc4ccc32)c(C)c1 | > 10000 nM
50 nM | 10 nM | 1.2 µM·h | Cc1ccccc1Cn1c(C(=O)NS(C)(=O)=O)c(-c2ccc[nH]c2=O)c2c3occc3ccc21 | > 10000 nM
2000 nM | 7 nM | – | O=C(O)c1c(-c2ccc[nH]c2=O)c2c3c(ccc2n1Cc1cc(F)ccc1F)OC(F)(F)O3 | > 10000 nM
– | 1700 nM | 104 µM·h | O=C(O)c1c(-c2ccc[nH]c2=O)c2c3scnc3ccc2n1Cc1cc(F)ccc1F | > 10000 nM
